From ChEMBL document CHEMBL1641461, “Azaindoles as potent CRTH2 receptor antagonists” (Bioorg Med Chem Lett, 2011)

Experiments:
[1] = biological target: T1, Prostaglandin D2 receptor (Homo sapiens, UniProt Q13258); experiment: Displacement of radioligand from prostanoid DP receptor expressed in HEK293 cells by competitive binding assay; assay type: cell-based
T1 sequence (Q13258 whole entry): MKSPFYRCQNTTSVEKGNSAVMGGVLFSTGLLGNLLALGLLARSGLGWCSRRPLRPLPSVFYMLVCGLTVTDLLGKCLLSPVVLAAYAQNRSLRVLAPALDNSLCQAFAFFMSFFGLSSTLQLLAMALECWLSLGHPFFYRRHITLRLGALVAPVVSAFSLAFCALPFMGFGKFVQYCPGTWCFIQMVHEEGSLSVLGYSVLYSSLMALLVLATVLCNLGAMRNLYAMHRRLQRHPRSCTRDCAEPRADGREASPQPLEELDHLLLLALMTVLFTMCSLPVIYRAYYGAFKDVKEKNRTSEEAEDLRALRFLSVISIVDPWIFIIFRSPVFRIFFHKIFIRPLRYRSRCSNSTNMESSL

[2] = biological target: T2, Prostaglandin D2 receptor 2 (Homo sapiens, UniProt Q9Y5Y4); experiment: Displacement of radioligand from human CRTH2 expressed in HEK293 cells by competitive binding assay; assay type: cell-based
T2 sequence (Q9Y5Y4 whole entry): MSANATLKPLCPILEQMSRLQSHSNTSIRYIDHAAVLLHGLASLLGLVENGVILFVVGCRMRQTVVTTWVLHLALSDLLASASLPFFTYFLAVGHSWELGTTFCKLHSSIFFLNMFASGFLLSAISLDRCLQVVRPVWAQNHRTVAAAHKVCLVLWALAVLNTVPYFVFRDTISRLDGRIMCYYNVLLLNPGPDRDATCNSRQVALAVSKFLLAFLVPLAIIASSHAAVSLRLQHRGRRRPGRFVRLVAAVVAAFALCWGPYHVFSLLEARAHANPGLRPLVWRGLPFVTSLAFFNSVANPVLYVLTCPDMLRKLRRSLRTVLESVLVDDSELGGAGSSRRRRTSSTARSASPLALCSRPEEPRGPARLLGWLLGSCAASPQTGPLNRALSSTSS
How it was run: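 Radioligand competition binding on membranes from HEK293 (EBNA) cells stably expressing hCRTH2, in 10 mM HEPES/KOH. Mean of two or more experiments.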

Thromboxane A2 receptor = biological target: T3, Thromboxane A2 receptor (Homo sapiens, UniProt P21731); experiment: Displacement of radioligand from prostanoid TP receptor expressed in HEK293 cells by competitive binding assay; assay type: cell-based
T3 sequence (P21731 whole entry): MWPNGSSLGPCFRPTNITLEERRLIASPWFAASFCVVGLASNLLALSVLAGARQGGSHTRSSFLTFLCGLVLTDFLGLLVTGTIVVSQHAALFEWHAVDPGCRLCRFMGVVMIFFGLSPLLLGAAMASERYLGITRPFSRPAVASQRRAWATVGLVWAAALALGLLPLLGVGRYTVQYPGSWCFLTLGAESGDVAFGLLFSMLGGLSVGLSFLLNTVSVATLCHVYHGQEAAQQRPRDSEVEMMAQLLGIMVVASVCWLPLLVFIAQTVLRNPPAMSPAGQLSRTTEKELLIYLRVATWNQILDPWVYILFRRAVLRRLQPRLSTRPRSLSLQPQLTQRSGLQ

[3] = biological target: T2, Prostaglandin D2 receptor 2; experiment: Antagonist activity at human CRTH2 expressed in HEK293 cells assessed as inhibition of forskolin-induced increase intracellular [125I]cAMP level by scintillation proximity assay; assay type: functional, cell-based
How it was run: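 Intracellular cAMP measured by ¹²⁵I-cAMP scintillation proximity assay in Hank's balanced salt solution with 25 mM HEPES and forskolin. Values are the mean of two or more experiments.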

[4] = Half life in Sprague-Dawley rat at 5 mg/kg, po and 1 mg/kg, iv; assay type: ADME, organism-based; settings: in vivo
How it was run: (§1)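 Rats dosed PO at 5 mg/kg (5 mL/kg) in 0.5% methocel and IV at 1 mg/kg (1 mL/kg) in 60% PEG 200; n = 2.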

[5] = Volume of distribution in Sprague-Dawley rat at 5 mg/kg, po and 1 mg/kg, iv; assay type: ADME, organism-based; settings: in vivo; how it was run: as §1
[6] = Clearance in Sprague-Dawley rat at 5 mg/kg, po and 1 mg/kg, iv; assay type: ADME, organism-based; settings: in vivo; how it was run: as §1
Cytochrome P450 2C9 = Cytochrome P450 2C9 (Homo sapiens, UniProt P11712); experiment: Inhibition of CYP2C9; assay type: ADME
Chain of Cytochrome P450 2C9 (P11712 whole entry): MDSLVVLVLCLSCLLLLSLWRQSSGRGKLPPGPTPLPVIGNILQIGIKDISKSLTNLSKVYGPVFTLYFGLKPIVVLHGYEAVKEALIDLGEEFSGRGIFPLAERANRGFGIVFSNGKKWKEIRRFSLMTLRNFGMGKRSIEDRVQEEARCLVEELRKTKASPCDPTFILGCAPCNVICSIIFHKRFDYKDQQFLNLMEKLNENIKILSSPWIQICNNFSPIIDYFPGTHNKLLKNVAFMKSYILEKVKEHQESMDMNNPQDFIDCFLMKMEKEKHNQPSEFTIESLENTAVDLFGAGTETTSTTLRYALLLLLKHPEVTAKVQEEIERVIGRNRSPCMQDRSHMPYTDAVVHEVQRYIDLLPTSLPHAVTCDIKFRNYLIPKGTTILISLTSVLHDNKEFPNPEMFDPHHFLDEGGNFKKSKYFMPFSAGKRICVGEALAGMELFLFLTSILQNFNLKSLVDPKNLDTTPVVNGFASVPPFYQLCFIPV
How it was run: (§2)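 CYP2C9 and CYP3A4 inhibition IC50 values, averaged over at least two experiments.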

[7] = Bioavailability in Sprague-Dawley rat at 5 mg/kg, po and 1 mg/kg, iv; assay type: ADME, organism-based; settings: in vivo; how it was run: as §1
Cytochrome P450 3A4 = Cytochrome P450 3A4 (Homo sapiens, UniProt P08684); experiment: Inhibition of CYP3A4; assay type: ADME; how it was run: as §2
Chain of Cytochrome P450 3A4 (P08684 whole entry): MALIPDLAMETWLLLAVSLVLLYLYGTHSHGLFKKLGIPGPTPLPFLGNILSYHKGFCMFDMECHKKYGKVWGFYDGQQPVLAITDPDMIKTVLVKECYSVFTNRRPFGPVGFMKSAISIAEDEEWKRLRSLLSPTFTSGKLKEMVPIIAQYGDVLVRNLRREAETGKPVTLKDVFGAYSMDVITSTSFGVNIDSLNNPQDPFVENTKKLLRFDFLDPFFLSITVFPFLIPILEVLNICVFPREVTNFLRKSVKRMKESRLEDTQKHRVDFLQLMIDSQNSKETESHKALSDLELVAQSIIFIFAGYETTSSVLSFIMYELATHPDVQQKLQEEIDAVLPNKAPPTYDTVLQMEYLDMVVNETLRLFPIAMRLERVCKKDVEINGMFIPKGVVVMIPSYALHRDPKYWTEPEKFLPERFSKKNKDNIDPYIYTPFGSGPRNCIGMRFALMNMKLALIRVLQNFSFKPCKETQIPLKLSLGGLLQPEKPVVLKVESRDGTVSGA

Rattus norvegicus = experiment: (§3) Bioavailability in Sprague-Dawley rat at 1 mg/kg, iv; assay type: ADME, organism-based; settings: in vivo
[8] = as §3; assay type: ADME, organism-based; settings: Sprague-Dawley, in vivo

| Ki [1] [nM] | Ki [2] [nM] | Ki (Thromboxane A2 receptor) [nM] | IC50 [3] [nM] | half-life [4] [h] | Vd [5] [L/kg] | clearance [6] [mL/min/kg] | IC50 (Cytochrome P450 2C9) [nM] | bioavailability [7] [%] | IC50 (Cytochrome P450 3A4) [nM] | F (Rattus norvegicus) [%] | bioavailability [8] [%] | Structure (SMILES) |
| --- | --- | --- | --- | --- | --- | --- | --- | --- | --- | --- | --- | --- |
| > 47000 | 3.3 | > 22000 | 3.4 | 7.5 | 0.23 | 0.4 | > 50000 | 50 | > 50000 | – | – | CN([C@@H]1CCc2c(CC(=O)O)c3cccnc3n2C1)S(=O)(=O)c1ccc(F)cc1 |
| > 38000 | 3.4 | > 71000 | 5.7 | 4 | 0.67 | 3.6 | > 50000 | 84 | > 50000 | – | – | C[C@@H](C(=O)N(C)[C@@H]1CCc2c(CC(=O)O)c3cccnc3n2C1)c1ccc(F)cc1 |
| > 12000 | 21.1 | > 22000 | 73.8 | – | – | – | – | – | – | – | – | C[C@H](C(=O)N(C)[C@@H]1CCc2c(CC(=O)O)c3cccnc3n2C1)c1ccc(F)cc1 |
| > 10000 | 4.7 | > 21000 | 3.5 | 1.9 | 1.54 | 21 | – | – | – | 156 | – | CN(C(=O)C(C)(C)c1ccc(F)cc1)[C@@H]1CCc2c(CC(=O)O)c3cccnc3n2C1 |
| > 3700 | 3.6 | > 6800 | 7.5 | 3.1 | 2.2 | 12 | – | 63 | – | – | – | CN(C(=O)C1(c2ccc(F)cc2)CC1)[C@@H]1CCc2c(CC(=O)O)c3cccnc3n2C1 |
| > 4000 | 5.1 | > 7200 | 4.4 | – | – | – | – | – | – | – | – | CN(C(=O)C1(c2ccc(F)cc2)CC1(C)C)[C@@H]1CCc2c(CC(=O)O)c3cccnc3n2C1 (stereo partly specified) |
| > 4000 | 3.4 | > 7200 | 4.7 | 2.1 | 4.58 | 28 | – | 20 | – | – | – | CN(C(=O)C1(c2ccc(F)cc2)CCC1)[C@@H]1CCc2c(CC(=O)O)c3cccnc3n2C1 |
| > 4000 | 3.9 | > 7200 | 4.5 | 11.6 | 1.72 | 18 | – | 38 | – | – | – | CN(C(=O)C1(c2ccc(F)cc2)CCCC1)[C@@H]1CCc2c(CC(=O)O)c3cccnc3n2C1 |
| > 4000 | 11.5 | > 7200 | 7 | – | – | – | – | – | – | – | – | CN(C(=O)C1(c2ccc(F)cc2)CCOCC1)[C@@H]1CCc2c(CC(=O)O)c3cccnc3n2C1 |

More lines, now with the values behind:

| Structure (SMILES) | Ki [1] [nM] | Ki [2] [nM] | Ki (Thromboxane A2 receptor) [nM] | IC50 [3] [nM] | half-life [4] [h] | Vd [5] [L/kg] | clearance [6] [mL/min/kg] | IC50 (Cytochrome P450 2C9) [nM] | bioavailability [7] [%] | IC50 (Cytochrome P450 3A4) [nM] | F (Rattus norvegicus) [%] | bioavailability [8] [%] |
| --- | --- | --- | --- | --- | --- | --- | --- | --- | --- | --- | --- | --- |
| CN([C@@H]1CCc2c(CC(=O)O)c3cnccc3n2C1)S(=O)(=O)c1ccc(F)cc1 | > 3400 | 6720 | > 6800 | – | – | – | – | – | – | – | – | – |
| CN([C@@H]1CCc2c(CC(=O)O)c3ccncc3n2C1)S(=O)(=O)c1ccc(F)cc1 | > 12000 | 139 | > 22000 | 351 | – | – | – | – | – | – | – | – |
| CN([C@@H]1CCc2c(CC(=O)O)c3ccc(Cl)nc3n2C1)S(=O)(=O)c1ccc(F)cc1 | > 18000 | 1.8 | > 27000 | 3.2 | – | – | – | – | – | – | – | – |
| CN([C@@H]1CCc2c(CC(=O)O)c3ccc(-c4ccc(F)cc4)nc3n2C1)S(=O)(=O)c1ccc(F)cc1 | > 3800 | 1.9 | > 1000 | 3.6 | – | – | – | – | – | – | – | – |
| CN([C@@H]1CCc2c(CC(=O)O)c3ncccc3n2C1)S(=O)(=O)c1ccc(F)cc1 | > 1300 | 7190 | > 7000 | – | – | – | – | – | – | – | – | – |
| CN([C@@H]1CCc2c(CC(=O)O)c3ccccc3n2C1)S(=O)(=O)c1ccc(F)cc1 [MK-7246] | – | – | – | – | 4.1 | 1.15 | 3.9 | – | – | – | – | 138 |
